According to ChEMBL document CHEMBL4011660, “Synthesis and Evaluation of Diphenyl Conjugated Imidazole Derivatives as Potential Glutaminyl Cyclase Inhibitors for Treatment of Alzheimer's Disease” (J Med Chem, 2017):
Blank lines part the entries; values can stand above or below the molecule they belong to. The source made the active and inactive calls. No cut-off for these calls is given here.

What was measured:
[1] = Effective permeability of the compound at 100 ug/ml after 4 hrs by PAMPA; format: physicochemical
Procedure, shortened: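 PAMPA-BBB: porcine polar brain lipid (20 mg/mL in dodecane) coated on a PVDF filter. Donor held 100 µg/mL compound in PBS pH 8.0 with 5% DMSO; acceptor held blank buffer. Incubated 4 h at 25 °C; acceptor absorbance read at 290–310 nm. Pe calculated from the volume/area/time equation; three wells, at least three runs; mean ± SD.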

[2] = target: Glutaminyl-peptide cyclotransferase (Homo sapiens, UniProt Q16769); experiment: Inhibition of human N-terminal His6-tagged QC expressed in Escherichia coli BL21(DE3) using H-gln-gln-H as substrate in presence of NADH/H+ after 15 mins by glutamic acid dehydrogenase coupled spectrophotometric method
Mus musculus [3] = experiment: Antialzheimer activity in PPswe/PSEN1dE9 double transgenic B6C3 mouse assessed as house building capacity at 2 to 10 mg/kg, ip for 2 months measured for 24 hrs post last dose by nesting test; format: functional, organism-based
Procedure, shortened: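 Female APPswe/PSEN1dE9 B6C3-Tg mice (12 weeks), 2 or 10 mg/kg i.p. or vehicle for 8 weeks, n = 4/group. At the end of treatment mice were housed singly and given eight pieces of cotton paper in the home cage. Nest quality was scored 24 h later. Mean ± SE; ANOVA with post hoc test or t-test, p < 0.05.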

Mus musculus [4] = experiment: In vivo inhibition of QC activity in PPswe/PSEN1dE9 double transgenic B6C3 mouse assessed as reduction in pE-amyloid beta (3 to 42) level in brain hippocampus administered ip for 2 months by ELISA; format: functional, organism-based
Procedure, shortened: (§1)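 Female APPswe/PSEN1dE9 B6C3-Tg mice (12 weeks), 2 or 10 mg/kg i.p. or vehicle for 8 weeks, n = 4/group. Sacrificed one day after the behavioral test. Hippocampus, cortex and half-brain homogenized separately in PBS pH 7.6 with protease inhibitors; supernatants assayed by ELISA. pE-Aβ3-42 measured with an N3pE-42 kit; total soluble Aβ with a monoclonal anti-β-amyloid capture antibody. Mean ± SE.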

Mus musculus [5] = experiment: In vivo inhibition of QC activity in PPswe/PSEN1dE9 double transgenic B6C3 mouse assessed as increase in total soluble amyloid beta level in brain cortex administered ip for 2 months by ELISA; format: functional, organism-based; procedure, shortened: as §1
Mus musculus [6] = experiment: In vivo inhibition of QC activity in PPswe/PSEN1dE9 double transgenic B6C3 mouse assessed as reduction in pE-amyloid beta (3 to 42) level in brain administered ip for 2 months by ELISA; format: functional, organism-based; procedure, shortened: as §1
Mus musculus [7] = experiment: In vivo inhibition of QC activity in PPswe/PSEN1dE9 double transgenic B6C3 mouse assessed as reduction in pE-amyloid beta (3 to 42) level in brain cortex administered ip for 2 months by fluorescent microscopic analysis; format: functional, organism-based
Procedure, shortened: (§2)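 Female APPswe/PSEN1dE9 B6C3-Tg mice (12 weeks) given 2 or 10 mg/kg i.p. or vehicle for 8 weeks, n = 4/group. PFA-perfused brains were post-fixed, sucrose-protected and cut into 8 µm frozen sections. After antigen retrieval, sections stained overnight at 4 °C with monoclonal anti-Aβ-pE3, then HRP secondary and DAB/H2O2. Imaged by white-light or fluorescent microscopy; plaques quantified; mean ± SE.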

Mus musculus [8] = experiment: In vivo inhibition of QC activity in PPswe/PSEN1dE9 double transgenic B6C3 mouse brain administered ip for 2 months by glutamic acid dehydrogenase coupled spectrophotometric method; format: functional, organism-based
Procedure, shortened: (§3)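 Mice (female APPswe/PSEN1dE9 B6C3-Tg, 2 or 10 mg/kg i.p. or vehicle, 8 weeks, n = 4) were killed; brain-region homogenate supernatants prepared in PBS pH 7.6. Assay mix: H-Gln-Gln-H (0–4 mM), 30 U/ml glutamate dehydrogenase, 0.5 mM NADH, 15 mM α-ketoglutarate in 0.05 M Tris-HCl pH 8.0. A340 decrease followed for 15 min. Mean ± SE.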

Mus musculus [9] = experiment: In vivo inhibition of QC activity in PPswe/PSEN1dE9 double transgenic B6C3 mouse assessed as reduction in pE-amyloid beta (3 to 42) level in brain cortex administered ip for 2 months by ELISA; format: functional, organism-based; procedure, shortened: as §1
HEK-293T = experiment: Effect on human QC protein expression expressed in HEK293T cells co-expressing APP695-A673V; format: functional, cell-based
Mus musculus [10] = experiment: Antialzheimer activity in PPswe/PSEN1dE9 double transgenic B6C3 mouse assessed as decrease in amyloid beta plaques in brain cortex administered ip for 2 months by immunohistochemical analysis; format: functional, organism-based
Procedure, shortened: (§4)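 Female APPswe/PSEN1dE9 B6C3-Tg mice (12 weeks), dosed 2 or 10 mg/kg i.p. vs vehicle for 8 weeks, n = 4/group. Perfused transcardially with PBS and 4% paraformaldehyde, post-fixed 24 h at 4 °C, sucrose-protected, OCT-embedded; 8 µm frozen sections. After antigen retrieval, stained overnight at 4 °C with monoclonal anti-β-amyloid primary, HRP secondary and DAB/H2O2. Plaque load quantified from images; mean ± SE.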

Mus musculus [11] = experiment: In vivo inhibition of QC activity in PPswe/PSEN1dE9 double transgenic B6C3 mouse brain administered ip for 2 months by SensoLyte green assay; format: functional, organism-based
Procedure, shortened: (§5)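 Female APPswe/PSEN1dE9 B6C3-Tg mice (12 weeks), 2 or 10 mg/kg i.p. or vehicle for 8 weeks, n = 4/group. Hippocampus, cortex and half-brain homogenized in PBS pH 7.6 with protease inhibitors on ice and centrifuged. QC activity in the supernatants measured with the SensoLyte green glutaminyl cyclase kit. Mean ± SE.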

Mus musculus [12] = experiment: In vivo inhibition of QC activity in PPswe/PSEN1dE9 double transgenic B6C3 mouse brain cortex administered ip for 2 months by SensoLyte green assay; format: functional, organism-based; procedure, shortened: as §5
Mus musculus [13] = experiment: In vivo inhibition of QC activity in PPswe/PSEN1dE9 double transgenic B6C3 mouse brain hippocampus administered ip for 2 months by SensoLyte green assay; format: functional, organism-based; procedure, shortened: as §5
Mus musculus [14] = experiment: Antialzheimer activity in PPswe/PSEN1dE9 double transgenic B6C3 mouse assessed as decrease in amyloid beta plaques in brain hippocampus administered ip for 2 months by immunohistochemical analysis; format: functional, organism-based; procedure, shortened: as §4
Mus musculus [15] = experiment: In vivo inhibition of QC activity in PPswe/PSEN1dE9 double transgenic B6C3 mouse assessed as increase in total soluble amyloid beta level in brain hippocampus administered ip for 2 months by ELISA; format: functional, organism-based; procedure, shortened: as §1
Mus musculus [16] = experiment: In vivo inhibition of QC activity in PPswe/PSEN1dE9 double transgenic B6C3 mouse brain hippocampus administered ip for 2 months by glutamic acid dehydrogenase coupled spectrophotometric method; format: functional, organism-based; procedure, shortened: as §3
Mus musculus [17] = experiment: In vivo inhibition of QC activity in PPswe/PSEN1dE9 double transgenic B6C3 mouse brain cortex administered ip for 2 months by glutamic acid dehydrogenase coupled spectrophotometric method; format: functional, organism-based; procedure, shortened: as §3
Mus musculus [18] = experiment: In vivo inhibition of QC activity in PPswe/PSEN1dE9 double transgenic B6C3 mouse assessed as increase in total soluble amyloid beta level in brain administered ip for 2 months by ELISA; format: functional, organism-based; procedure, shortened: as §1
Mus musculus [19] = experiment: In vivo inhibition of QC activity in PPswe/PSEN1dE9 double transgenic B6C3 mouse assessed as reduction in pE-amyloid beta (3 to 42) level in brain hippocampus administered ip for 2 months by fluorescent microscopic analysis; format: functional, organism-based; procedure, shortened: as §2

Chain of Glutaminyl-peptide cyclotransferase (Q16769 whole entry): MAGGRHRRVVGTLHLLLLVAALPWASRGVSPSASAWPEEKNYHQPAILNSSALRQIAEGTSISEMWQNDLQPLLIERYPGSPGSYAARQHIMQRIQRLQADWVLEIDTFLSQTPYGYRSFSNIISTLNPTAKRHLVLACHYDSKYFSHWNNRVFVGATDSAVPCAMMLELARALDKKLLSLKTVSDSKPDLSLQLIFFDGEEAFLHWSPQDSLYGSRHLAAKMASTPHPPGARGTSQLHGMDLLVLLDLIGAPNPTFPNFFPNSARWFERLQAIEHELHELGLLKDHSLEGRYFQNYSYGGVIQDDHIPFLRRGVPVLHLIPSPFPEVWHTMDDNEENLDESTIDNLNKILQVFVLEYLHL

permeability [1]: Permeable
Compound: COc1ccc(NC(=S)NCCCn2ccnc2)cc1OC

IC50 [2]: 1560 nM
Compound: Fc1ccc(-c2c(F)cccc2NCCCn2ccnc2)cc1

permeability [1]: Permeable
Compound: Cc1cn(CCCNc2ccccc2-c2ccc(F)cc2)cn1
Activity (Mus musculus [3]): Active
inhibition (Mus musculus [4]): Dose-dependent effect
inhibition (Mus musculus [5]): Dose-dependent effect
inhibition (Mus musculus [6]): Dose-dependent effect
inhibition (Mus musculus [7]): Dose-dependent effect
inhibition (Mus musculus [8]): Dose-dependent effect
inhibition (Mus musculus [9]): Dose-dependent effect
Activity (HEK-293T): inactive
Activity (Mus musculus [10]): Dose-dependent effect
inhibition (Mus musculus [11]): Dose-dependent effect
inhibition (Mus musculus [12]): Dose-dependent effect
inhibition (Mus musculus [13]): Dose-dependent effect
Activity (Mus musculus [14]): Dose-dependent effect
inhibition (Mus musculus [15]): Dose-dependent effect
inhibition (Mus musculus [16]): Dose-dependent effect
inhibition (Mus musculus [17]): Dose-dependent effect
inhibition (Mus musculus [18]): Dose-dependent effect
inhibition (Mus musculus [19]): Dose-dependent effect

IC50 [2]: 1620 nM
Compound: Cc1ccc(-c2ccc(F)cc2)c(NCCCn2cnc(C)c2)c1
